Experimental findings from ChEMBL document CHEMBL3616456, “Potential of aryl-urea-benzofuranylthiazoles hybrids as multitasking agents in Alzheimer's disease” (Eur J Med Chem, 2015) are described below.

In one data set the target is Acetylcholinesterase (Electrophorus electricus, UniProt O42275). The experiment in a line: Inhibition of electric eel acetylcholinesterase using acetylthiocholine iodide as substrate preincubated for 15 mins followed by substrate addition by Ellman's method. Background: DTNB colorimetry detects thiols as they appear.
The next data set concerns the target Cholinesterase (Equus caballus, UniProt P81908). The experiment in a line: Inhibition of horse serum butyrylcholinesterase using butyrylthiocholine iodide as substrate preincubated for 15 mins followed by substrate addition by Ellman's method. In a few lines:
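Enzyme in 100 mM phosphate buffer pH 8.0 with sample (n-propanol as solvent and control) preincubated 15 min at 25°C. Reaction started with butyrylthiocholine iodide (0.79 mM solution) plus DTNB. Thiolate-DTNB yellow product followed at 412 nm. IC50 taken from inhibition (%) curves at five concentrations: 12.5, 25, 50, 100 and 200 µM.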

Data set [1] is described as follows: Antioxidant activity assessed as ABTS cation radical scavenging activity measured after 6 mins. Particulars: ABTS cation radical.
Data set [2] is described as follows: Antioxidant activity assessed as cupric reducing antioxidant capacity measured after 1 hr. The class given is physicochemical.
A short description of data set [3]: Selectivity index, ratio of IC50 for horse serum butyrylcholinesterase to IC50 for electric eel acetylcholinesterase.
Data set [4] deals with Cholinesterase (Equus caballus) (UniProt P81908). The experiment in a line: Potency index, ratio of galanthamine IC50 to compound IC50 for horse serum butyrylcholinesterase.
The target is the same in data set [5]. The experiment in a line: Potency index, ratio of donepezil IC50 to compound IC50 for horse serum butyrylcholinesterase.

Sequence of Acetylcholinesterase (O42275 whole entry): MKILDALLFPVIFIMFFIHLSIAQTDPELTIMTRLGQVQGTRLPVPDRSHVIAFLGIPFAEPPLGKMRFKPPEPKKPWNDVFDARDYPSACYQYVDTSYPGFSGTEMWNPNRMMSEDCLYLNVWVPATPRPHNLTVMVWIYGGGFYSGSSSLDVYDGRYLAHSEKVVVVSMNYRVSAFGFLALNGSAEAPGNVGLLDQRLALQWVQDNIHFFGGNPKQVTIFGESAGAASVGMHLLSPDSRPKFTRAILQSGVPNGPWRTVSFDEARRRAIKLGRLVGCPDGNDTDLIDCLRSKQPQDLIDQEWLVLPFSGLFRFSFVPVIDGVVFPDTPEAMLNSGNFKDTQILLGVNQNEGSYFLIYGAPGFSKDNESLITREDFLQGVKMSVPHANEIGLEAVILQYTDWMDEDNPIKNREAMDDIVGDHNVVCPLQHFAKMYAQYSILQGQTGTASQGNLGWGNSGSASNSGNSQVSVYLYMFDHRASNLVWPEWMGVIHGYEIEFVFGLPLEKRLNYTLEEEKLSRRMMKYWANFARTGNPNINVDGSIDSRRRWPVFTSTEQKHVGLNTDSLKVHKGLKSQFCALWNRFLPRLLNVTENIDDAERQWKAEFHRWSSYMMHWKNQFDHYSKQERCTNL
Sequence of Cholinesterase (P81908 whole entry): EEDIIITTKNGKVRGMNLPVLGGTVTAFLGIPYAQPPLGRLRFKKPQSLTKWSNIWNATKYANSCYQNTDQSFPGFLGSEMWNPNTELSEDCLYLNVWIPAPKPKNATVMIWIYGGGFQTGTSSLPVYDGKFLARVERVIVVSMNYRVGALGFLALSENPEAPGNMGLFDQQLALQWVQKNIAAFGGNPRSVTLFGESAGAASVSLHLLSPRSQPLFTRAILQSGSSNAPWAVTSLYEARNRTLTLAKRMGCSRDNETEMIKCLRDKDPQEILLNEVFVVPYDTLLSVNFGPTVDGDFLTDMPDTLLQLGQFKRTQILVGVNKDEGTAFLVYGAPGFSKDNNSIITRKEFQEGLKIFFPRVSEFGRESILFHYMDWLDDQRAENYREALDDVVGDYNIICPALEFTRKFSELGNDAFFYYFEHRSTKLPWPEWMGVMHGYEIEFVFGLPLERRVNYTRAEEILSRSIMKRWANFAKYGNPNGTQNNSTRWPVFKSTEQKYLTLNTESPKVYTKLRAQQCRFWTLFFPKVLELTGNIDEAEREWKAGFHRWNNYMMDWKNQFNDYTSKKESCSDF
Sequence of Cholinesterase (Equus caballus) (P81908 whole entry): as above

Broadly, the IC50 is the concentration that inhibits the measured activity by half. Consider `O=C(Nc1ccc(I)cc1)Nc1nc(-c2cc3cc([N+](=O)[O-])ccc3o2)cs1`, for which the IC50 against Acetylcholinesterase was determined as 5.53 µM; against Cholinesterase it was 2.03 µM; in data set [1], 62.4 µM. Further, the A0.5 in data set [2] was above 200 µM. In addition, the results for the Ratio IC50 in data set [3], in data set [4] and in data set [5] were 0.37, 8.5 and 2.3, respectively.

As for `O=C(Nc1cccc(F)c1)Nc1nc(-c2cc3cc(Br)ccc3o2)cs1`, the IC50 is 29.4 µM against Acetylcholinesterase, 40.2 µM against Cholinesterase and above 200 µM in data set [1]. Besides, the A0.5 in data set [2] was above 200 µM. In addition, the Ratio IC50 in data set [3] stood at 1.37.

Consider `O=C(Nc1ccc(Cl)cc1)Nc1nc(-c2cc3cc(Br)ccc3o2)cs1`, for which the figures for the IC50 (against Acetylcholinesterase; against Cholinesterase; in data set [1]) were 22.2 µM, 36.9 µM and above 200 µM, respectively. The A0.5 in data set [2] was above 200 µM. In data set [3], the Ratio IC50 was 1.66.
